About 3,000 (0.88%) of roughly 340,000 compounds were called active. What follows is part of a selection rich in actives, with near analogues and random picks from the rest. Values without a mark were called inactive.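 The calls were made as follows: active = inhibition above about 50% at 20 µM (limit read from the data); inactive = the rest.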
Each compound was assayed against Carboxy-terminal domain RNA polymerase II polypeptide A small phosphatase 1 (Homo sapiens) (UniProt Q9GZU7) (assay: inhibition of human SCP1 dephosphorylation activity – biochemical, colorimetric, uHTS, primary screen (AID 493091;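 also: plate controls were DMSO wells with enzyme for no effect and wells lacking enzyme for full effect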)). Details: Recombinant Scp1, phosphopeptide, malachite green phosphate absorbance; at 20 µM; hits give high values.
Carboxy-terminal domain RNA polymerase II polypeptide A small phosphatase 1 (Homo sapiens), sequence (Q9GZU7 76-261 limits assumed): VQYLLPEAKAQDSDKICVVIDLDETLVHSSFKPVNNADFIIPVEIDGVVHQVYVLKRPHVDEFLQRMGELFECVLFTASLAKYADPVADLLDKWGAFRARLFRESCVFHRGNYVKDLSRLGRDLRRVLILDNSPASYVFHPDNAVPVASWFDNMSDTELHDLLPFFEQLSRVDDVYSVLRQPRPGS
Method in brief: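 System: truncated SCP-1 phosphatase (76-261aa); medium: Tris acetate buffer pH 5.5 with MgCl2 and Tween-20; incubation: 45 min room-temperature reaction, 5 min colour, 30 min stabiliser; compound: single 20 µM dose, 1% DMSO; reagent: Phosphorylated 17-residue peptide substrate; read-out: % inhibition at 20 µM; technique: colorimetric free-phosphate detection, absorbance 630 nm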
`CC(=O)OCCC(C)C` gave an inhibition of 12.2%.
For `CC1(C)CC(CNCCC(c2ccc(F)cc2)c2ccco2)CCO1` (configuration not stated), the inhibition was -5.21%.
`CN(CCOc1ccccc1)C(=O)c1cc(-c2ccco2)nc2ccccc12` was tested, and the inhibition was 49%.
`Cc1cc(C)n(CCNCc2c(C(=O)N3C[C@@H](C)O[C@@H](C)C3)nc3ccc(Cl)cn23)n1` was tested, and the inhibition was -3.38%.
`O=C(Cn1cnc([N+](=O)[O-])n1)NCCc1ccccc1` was tested, and the inhibition was -2.5%.
`C[C@]1(C(=O)NCCc2c[nH]c3ccccc23)C=C[C@@H](Cc2ccccc2)N1C(=O)c1ccccc1` showed an inhibition of -5.17%.
Work on `COc1cc2c(cc1OC)C1C(=O)c3cc(OS(C)(=O)=O)c(OC)cc3C1N(C)C2=O` (configuration not stated) yielded an inhibition of 7.12%.
In the case of `O=C(Nc1nnc(SCc2ccccc2Cl)s1)c1cccc([N+](=O)[O-])c1`, the inhibition is reported as -14%.
Work on `Cc1ccc(C)c(-c2nnc(NC(=O)CS(=O)(=O)c3ccccc3)o2)c1` yielded an inhibition of -3.82%.
Compound `COc1ccc(C(=O)C2CCCN(Cc3cccn3-c3ccccn3)C2)c(C)c1` (configuration not stated) has an inhibition of -4.92%.
For `O=C(COC(=O)c1ccccc1)Nc1cccc(S(=O)(=O)N2CCOCC2)c1`, the inhibition was -6.52%.
For `Cc1nc2ccc(C(=O)N(C)CC3CCCN(CCc4ccc(Cl)cc4)C3)cc2[nH]1` (configuration not stated), the inhibition was -5.73%.
With `COc1ccc(C(=O)N(Cc2ccccc2)c2ccc(C)cc2)cc1S(=O)(=O)N1CCOCC1` the inhibition was -6.19%.
Work on `CCn1cc(C(=O)NCC(=O)NC(C)(C)CO)c(=O)c2cc3c(cc21)OCO3` yielded an inhibition of -9.05%.
`O=C(NCCCc1ccccc1)C1CCC(CNc2c(N3CCCCC3)c(=O)c2=O)CC1` (configuration not stated) gave an inhibition of -5.39%.
Work on `O=c1c(Cl)c(NCc2ccc(F)cc2Cl)cnn1C12CC3CC(CC(C3)C1)C2` yielded an inhibition of 17.9%.
`CCN(CC)c1ccc(C(=O)NNC(=O)CCc2nc3ccccc3c(=O)[nH]2)cc1` was tested, and the inhibition was -4.7%.
In the case of `COc1ccc(OCC(=O)NNC(=O)c2ccc(-c3ccccc3)cc2)cc1`, the inhibition is reported as 69.9% (active).
`C[C@H](CO)N1C[C@H](C)[C@H](CN(C)C(=O)Nc2ccc(C(F)(F)F)cc2)Oc2c(NC(=O)c3ccncc3)cccc2C1=O` was tested, and the inhibition was 88% (active).
Work on `Cc1ccnc(NS(=O)(=O)c2ccc(NC(=O)c3oc4ccccc4c3C)cc2)n1` yielded an inhibition of -7.13%.
For `COc1cccc2sc(N(CCCN(C)C)C(=O)C(c3ccccc3)c3ccccc3)nc12`, the inhibition was 59.4% (active).
`COc1ccccc1N1CCN(C(=O)c2cc(=O)c3cc(C)cc(C)c3o2)CC1` was tested, and the inhibition was -7.13%.
Work on `CCOC(=O)N1CCN(c2c(NCCN3CCN(c4ccccc4F)CC3)c(=O)c2=O)CC1` yielded an inhibition of -8.45%.
`CCn1c(=O)n(CC)c2cc(N3CCCC3)c(NC(=O)c3ccccc3Br)cc21` was tested, and the inhibition was -2.26%.
For `COC(=O)c1cccc(NC(=O)c2cccc(N3C(=O)CCC3=O)c2)c1`, the inhibition was -7.64%.
In the case of `CN(c1ccccc1)S(=O)(=O)c1ccc(Cl)c(C(=O)OCC(=O)NCc2ccco2)c1`, the inhibition is reported as 81.1% (active).
`O=c1ccc2c(-c3ccccc3S(=O)(=O)O)c3ccc(O)c(O)c3oc-2c1O` was tested, and the inhibition was 64.1% (active).
For `O=C(Nc1cccc(F)c1)NC1CCCCCCC1`, the inhibition was -10.5%.
In the case of `N#Cc1ccc(C(=O)Nc2cccc3cccnc23)c(F)c1`, the inhibition is reported as 100% (active).
With `CCOc1ccccc1Nc1nnc(SCC(=O)NCC2CCCO2)s1` (configuration not stated) the inhibition was -9.59%.
`O=C(NCCC1=CCCCC1)c1ccc(-n2cncn2)cc1` was tested, and the inhibition was 0.7%.
`CCOC(=O)c1cnc(SCC(=O)NCc2ccco2)nc1N` was tested, and the inhibition was -2.2%.
For `CC1C(=O)N2CCCc3cc(S(=O)(=O)NCc4ccc(F)cc4)cc1c32` (configuration not stated), the inhibition was -5.8%.
For `N/C(=N\OC(=O)c1ccc2c(c1)OCO2)c1ccc(Br)cc1`, the inhibition was -3.74%.
`C=C1CCN([C@H](C(=O)NCc2cc(OC)c(OC)c(OC)c2)C(C)C)S(=O)(=O)c2ccccc21` showed an inhibition of -5.59%.
With `Nn1cnnc1N/N=C/c1cc([N+](=O)[O-])c(Cl)cc1Cl` the inhibition was 71.5% (active).
Work on `Cc1cccc2sc(N(CCCN(C)C)C(=O)CCS(=O)(=O)c3ccccc3)nc12` yielded an inhibition of 5.73%.
For `Cc1ccccc1C1CC(c2cccs2)=NN1S(C)(=O)=O` (configuration not stated), the inhibition was 4.93%.
`CCc1ccc(NC(=O)CS(=O)CC(=O)NCCCc2ccccc2)cc1` (configuration not stated) was tested, and the inhibition was 93.4% (active).
For `COc1ccc(/C=C/C(=O)OCC(=O)NC2CCCCCC2)cc1OC`, the inhibition was 53% (active).
Compound `O=C(CN1CCN(c2ccc(Cl)cc2)CC1)NCc1cccs1` has an inhibition of 3.78%.
With `CC(C)c1ccc(NC(=S)NNc2ccc(Cl)c(C(=O)O)c2)cc1` the inhibition was 54.9% (active).
Compound `COc1ccc(OC)c(S(=O)(=O)NCCC(C)C)c1` has an inhibition of -1.08%.
Compound `C[C@@H]1CN([C@H](C)CO)C(=O)c2cc(NC(=O)NC3CCCCC3)ccc2O[C@H]1CN(C)S(C)(=O)=O` has an inhibition of -8.19%.
In the case of `O=C(CSc1ccc(/C=N/NC(=O)c2cccc(F)c2)o1)Nc1ccccc1`, the inhibition is reported as -3.74%.
Compound `CC(=O)c1ccc(NC(=O)C(C)N(C)CC(=O)Nc2ccccc2Cl)cc1` (configuration not stated) has an inhibition of 9.97%.
`O=C(Nc1ccc(-c2nnc(-c3ccccc3)o2)cc1)c1ccc(Br)o1` was tested, and the inhibition was 73% (active).
For `Brc1ccc(-c2nnc(-c3ccccc3)o2)o1`, the inhibition was 2.87%.
Compound `N=C1C(=O)OCC1c1ccccc1NC(=O)CN1CCCCC1` (configuration not stated) has an inhibition of -9.11%.
With `C=C1c2c(Cl)ccc(O)c2C(O)=C2C(=O)[C@]3(O)C(O)=C(C(N)=O)C(=O)[C@@H](N(C)C)[C@@H]3[C@@H](O)C12` (some centres not stated) the inhibition was 65.5% (active).
`CCNC(=S)NNC(=O)c1ccc2ncccc2c1` was tested, and the inhibition was -9.05%.
For `CC(C)NC(=O)NC(=O)COC(=O)c1ccc(NC(=O)CC#N)cc1`, the inhibition was -2.24%.
